Test results published in ChEMBL document CHEMBL2176911 (J Med Chem, 2012).
Active and inactive are the calls of the source. No cut-off for these calls is given here.

Experiments:
[1] = biological target: Dual specificity tyrosine-phosphorylation-regulated kinase 1A (Mus musculus) (UniProt Q61214); experiment: Binding affinity to DYRK1A in mouse brain homogenate by Western blot analysis; type: tissue-based
How it was run: (§1)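 Bead pull-down from HT22 cell or mouse brain extracts, with ethanolamine beads lacking ligand as control. Specificity was tested by adding excess free inhibitor to the extracts before binding.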

[2] = biological target: Protein VAC14 homolog (Mus musculus) (UniProt Q80WQ2); experiment: Binding affinity to VAC14 in mouse brain homogenate by Western blot analysis; type: tissue-based; how it was run: as §1
Chain of Protein VAC14 homolog (Mus musculus) (Q80WQ2 whole entry): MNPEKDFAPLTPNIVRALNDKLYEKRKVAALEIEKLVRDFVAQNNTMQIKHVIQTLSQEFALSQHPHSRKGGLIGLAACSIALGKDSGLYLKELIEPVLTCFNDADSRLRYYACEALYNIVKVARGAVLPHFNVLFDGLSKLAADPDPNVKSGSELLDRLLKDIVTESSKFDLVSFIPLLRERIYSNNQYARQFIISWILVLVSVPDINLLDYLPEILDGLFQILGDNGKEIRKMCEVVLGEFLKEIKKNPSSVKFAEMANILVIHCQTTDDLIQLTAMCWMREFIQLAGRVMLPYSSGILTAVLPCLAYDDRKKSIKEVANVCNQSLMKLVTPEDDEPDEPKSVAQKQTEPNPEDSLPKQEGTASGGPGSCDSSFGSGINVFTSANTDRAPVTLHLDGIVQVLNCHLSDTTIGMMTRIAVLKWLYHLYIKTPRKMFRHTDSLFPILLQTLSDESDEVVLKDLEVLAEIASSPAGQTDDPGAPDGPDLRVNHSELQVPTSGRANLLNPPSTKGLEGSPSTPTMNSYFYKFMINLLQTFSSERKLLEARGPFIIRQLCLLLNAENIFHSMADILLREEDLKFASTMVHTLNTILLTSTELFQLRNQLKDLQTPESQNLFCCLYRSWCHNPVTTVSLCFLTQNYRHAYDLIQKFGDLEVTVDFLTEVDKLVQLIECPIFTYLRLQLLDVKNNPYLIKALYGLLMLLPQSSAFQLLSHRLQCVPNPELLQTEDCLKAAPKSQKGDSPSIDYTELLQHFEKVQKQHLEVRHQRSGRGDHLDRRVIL

[3] = biological target: Casein kinase II subunit beta (Mus musculus) (UniProt P67871); experiment: Binding affinity to CK2 beta subunit in mouse brain homogenate by Western blot analysis; type: tissue-based; how it was run: as §1
Chain of Casein kinase II subunit beta (Mus musculus) (P67871 whole entry): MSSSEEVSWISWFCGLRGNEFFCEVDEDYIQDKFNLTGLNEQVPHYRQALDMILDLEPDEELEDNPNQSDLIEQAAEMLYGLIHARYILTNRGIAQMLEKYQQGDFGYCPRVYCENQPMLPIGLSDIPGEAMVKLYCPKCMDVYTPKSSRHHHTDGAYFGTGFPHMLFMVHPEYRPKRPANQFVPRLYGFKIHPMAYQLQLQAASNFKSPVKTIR

CDK9/cyclin T1 = CDK9/cyclin T1 (Homo sapiens, UniProt P50750); experiment: Inhibition of human recombinant CDK9/cyclin T expressed in insect cell using YSPTSPSYSPTSPSYSPTSPSKKKK as substrate and [gamma33P]ATP after 30 mins by scintillation counting
Chain of CDK9/cyclin T1 (O60563 whole entry): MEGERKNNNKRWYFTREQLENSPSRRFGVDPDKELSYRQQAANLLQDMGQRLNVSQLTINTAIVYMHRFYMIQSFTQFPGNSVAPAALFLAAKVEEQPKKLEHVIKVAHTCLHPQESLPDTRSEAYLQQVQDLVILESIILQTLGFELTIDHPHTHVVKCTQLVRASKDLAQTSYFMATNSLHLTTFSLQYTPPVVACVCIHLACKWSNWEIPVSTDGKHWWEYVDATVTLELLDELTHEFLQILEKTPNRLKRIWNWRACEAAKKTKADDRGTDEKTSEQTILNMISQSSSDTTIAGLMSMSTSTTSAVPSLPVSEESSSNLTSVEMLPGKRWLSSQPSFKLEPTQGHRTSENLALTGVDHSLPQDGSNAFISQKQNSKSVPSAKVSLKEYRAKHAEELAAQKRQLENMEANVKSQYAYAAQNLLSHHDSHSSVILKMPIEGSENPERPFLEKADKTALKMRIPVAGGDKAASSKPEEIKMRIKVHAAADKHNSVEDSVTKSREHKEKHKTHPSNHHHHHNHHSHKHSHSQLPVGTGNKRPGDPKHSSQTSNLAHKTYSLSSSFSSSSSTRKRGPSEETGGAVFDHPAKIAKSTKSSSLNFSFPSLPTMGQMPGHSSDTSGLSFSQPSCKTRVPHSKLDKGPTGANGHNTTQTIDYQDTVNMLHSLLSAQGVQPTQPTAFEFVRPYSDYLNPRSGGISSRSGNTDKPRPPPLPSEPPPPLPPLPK
Chain of CDK9/cyclin T1 (P50750 whole entry): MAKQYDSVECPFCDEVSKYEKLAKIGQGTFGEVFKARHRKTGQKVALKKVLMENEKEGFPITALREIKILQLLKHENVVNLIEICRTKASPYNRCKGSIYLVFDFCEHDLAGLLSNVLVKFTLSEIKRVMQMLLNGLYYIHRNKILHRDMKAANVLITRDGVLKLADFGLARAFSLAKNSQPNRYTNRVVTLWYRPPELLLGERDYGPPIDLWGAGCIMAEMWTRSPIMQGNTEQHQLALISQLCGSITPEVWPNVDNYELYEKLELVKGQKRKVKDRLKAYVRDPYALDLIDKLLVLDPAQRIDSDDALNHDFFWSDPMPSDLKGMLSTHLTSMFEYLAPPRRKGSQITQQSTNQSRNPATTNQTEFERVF
How it was run: (§2)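 Panel of purified kinases (recombinant from several species plus native enzymes), each assayed radiometrically over a range of inhibitor concentrations; IC50 in μM calculated from the dose-response curves.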

[4] = biological target: Glycogen synthase kinase-3 alpha (Mus musculus) (UniProt Q2NL51); experiment: Binding affinity to GSK3alpha in mouse brain homogenate by Western blot analysis; type: tissue-based; how it was run: as §1
Chain of Glycogen synthase kinase-3 alpha (Mus musculus) (Q2NL51 whole entry): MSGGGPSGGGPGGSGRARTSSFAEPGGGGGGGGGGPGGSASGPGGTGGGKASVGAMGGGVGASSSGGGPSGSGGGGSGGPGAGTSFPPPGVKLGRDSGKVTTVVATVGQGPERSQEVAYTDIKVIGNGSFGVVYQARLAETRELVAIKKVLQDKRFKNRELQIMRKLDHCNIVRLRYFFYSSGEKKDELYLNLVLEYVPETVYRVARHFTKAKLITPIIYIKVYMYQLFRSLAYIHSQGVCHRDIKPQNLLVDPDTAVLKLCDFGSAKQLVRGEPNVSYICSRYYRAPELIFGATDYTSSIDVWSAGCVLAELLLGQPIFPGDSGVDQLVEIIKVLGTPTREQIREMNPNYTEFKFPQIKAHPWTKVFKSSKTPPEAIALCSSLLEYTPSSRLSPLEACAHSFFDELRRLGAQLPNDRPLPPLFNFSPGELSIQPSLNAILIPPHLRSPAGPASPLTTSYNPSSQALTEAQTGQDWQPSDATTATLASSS

[5] = biological target: Homeodomain-interacting protein kinase 1 (Homo sapiens, UniProt Q86Z02); experiment: Binding affinity to HIPK1
[6] = biological target: Glycogen synthase kinase-3 alpha (Mus musculus) (UniProt Q2NL51); experiment: Binding affinity to GSK3alpha in mouse HT22 cell lysate by Western blot analysis; type: cell-free; conditions: HT-22; how it was run: as §1
Mus musculus [7] = organism: Mus musculus; experiment: Binding affinity to GSK3beta2 in mouse brain homogenate by Western blot analysis; type: tissue-based; how it was run: as §1
[8] = biological target: Dual specificity protein kinase CLK1 (Mus musculus, UniProt P22518); experiment: Inhibition of mouse recombinant GST-tagged CLK1 expressed in Escherichia coli using GRSRSRSRSRSR as substrate and [gamma33P]ATP after 30 mins by scintillation counting; how it was run: as §2
Chain of Dual specificity protein kinase CLK1 (P22518 whole entry): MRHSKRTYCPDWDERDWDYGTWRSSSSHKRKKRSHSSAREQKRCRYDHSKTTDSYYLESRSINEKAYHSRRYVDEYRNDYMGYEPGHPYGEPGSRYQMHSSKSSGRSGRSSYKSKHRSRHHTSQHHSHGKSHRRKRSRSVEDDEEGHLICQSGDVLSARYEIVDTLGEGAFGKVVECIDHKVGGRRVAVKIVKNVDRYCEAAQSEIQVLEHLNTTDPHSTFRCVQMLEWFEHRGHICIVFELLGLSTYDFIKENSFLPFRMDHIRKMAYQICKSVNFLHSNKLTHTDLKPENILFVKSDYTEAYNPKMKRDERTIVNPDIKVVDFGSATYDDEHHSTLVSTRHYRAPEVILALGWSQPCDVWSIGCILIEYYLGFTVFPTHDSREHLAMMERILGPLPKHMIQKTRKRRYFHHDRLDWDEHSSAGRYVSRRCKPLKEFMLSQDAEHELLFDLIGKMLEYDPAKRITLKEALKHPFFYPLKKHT

[9] = biological target: STE20-like serine/threonine-protein kinase (Mus musculus, UniProt O54988); experiment: Binding affinity to SLK1 in mouse brain homogenate after 3 hrs by competition affinity chromatographic analysis; type: tissue-based
How it was run: (§3)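 Mouse brain lysate applied to a KinAffinity matrix of mixed immobilized broad-spectrum kinase inhibitors at highest loading density, with increasing concentrations of free inhibitor added. […] Separate titrations of the immobilized ligands gave BC50 values.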

[10] = biological target: Glycogen synthase kinase-3 alpha (Mus musculus, UniProt Q2NL51); experiment: Binding affinity to GSK3A in mouse brain homogenate after 3 hrs by competition affinity chromatographic analysis; type: tissue-based; how it was run: as §3
Chain of Glycogen synthase kinase-3 alpha (Mus musculus, UniProt Q2NL51) (Q2NL51 whole entry): as the sequence (Q2NL51 whole entry) above

[11] = biological target: Dual specificity tyrosine-phosphorylation-regulated kinase 1A (Homo sapiens) (UniProt Q13627); experiment: Inhibition of human recombinant GST-tagged DYRK1A expressed in Escherichia coli using KKISGRLSPIMTEQ as substrate at 10 uM after 30 mins
[12] = biological target: Dual specificity tyrosine-phosphorylation-regulated kinase 3 (Homo sapiens) (UniProt O43781); experiment: Inhibition of human recombinant GST-tagged DYRK3 expressed in Escherichia coli using KKISGRLSPIMTEQ as substrate at 10 uM after 30 mins
Chain of Dual specificity tyrosine-phosphorylation-regulated kinase 3 (Homo sapiens) (O43781 whole entry): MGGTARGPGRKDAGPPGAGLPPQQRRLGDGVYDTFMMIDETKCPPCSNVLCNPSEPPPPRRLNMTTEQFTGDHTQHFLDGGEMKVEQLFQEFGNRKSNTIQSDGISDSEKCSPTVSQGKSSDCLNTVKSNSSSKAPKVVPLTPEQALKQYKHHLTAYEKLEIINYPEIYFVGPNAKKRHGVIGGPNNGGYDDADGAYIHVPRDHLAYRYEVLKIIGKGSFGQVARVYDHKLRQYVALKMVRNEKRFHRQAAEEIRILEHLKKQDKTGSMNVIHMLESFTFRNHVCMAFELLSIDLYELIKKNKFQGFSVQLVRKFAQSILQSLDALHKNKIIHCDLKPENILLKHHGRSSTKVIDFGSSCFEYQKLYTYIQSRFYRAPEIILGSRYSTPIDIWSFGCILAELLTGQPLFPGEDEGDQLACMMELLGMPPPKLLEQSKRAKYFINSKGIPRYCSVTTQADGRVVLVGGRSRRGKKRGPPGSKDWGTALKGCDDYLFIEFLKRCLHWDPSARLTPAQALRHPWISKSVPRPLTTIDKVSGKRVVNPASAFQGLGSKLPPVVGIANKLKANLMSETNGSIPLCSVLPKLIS

Casein kinase II = Casein kinase II (Homo sapiens, UniProt P19784+P67870+P68400); experiment: Inhibition of human recombinant CK2 using RRREDEESDDEE as substrate and [gamma33P]ATP after 30 mins by scintillation counting; type: protein-complex assay
How it was run: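 Purified recombinant kinase from a 26-enzyme panel, with inhibitor tested at various concentrations. IC50 in μM calculated from dose–response curves.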

HT-22 = experiment: Inhibition of GSK3 in mouse HT22 cells at 10 uM after 4 hrs; type: cell-based
[13] = biological target: Serine/threonine-protein kinase TAO1 (Homo sapiens, UniProt Q7L7X3); experiment: Binding affinity to TAOK1
Chain of Serine/threonine-protein kinase TAO1 (Q7L7X3 whole entry): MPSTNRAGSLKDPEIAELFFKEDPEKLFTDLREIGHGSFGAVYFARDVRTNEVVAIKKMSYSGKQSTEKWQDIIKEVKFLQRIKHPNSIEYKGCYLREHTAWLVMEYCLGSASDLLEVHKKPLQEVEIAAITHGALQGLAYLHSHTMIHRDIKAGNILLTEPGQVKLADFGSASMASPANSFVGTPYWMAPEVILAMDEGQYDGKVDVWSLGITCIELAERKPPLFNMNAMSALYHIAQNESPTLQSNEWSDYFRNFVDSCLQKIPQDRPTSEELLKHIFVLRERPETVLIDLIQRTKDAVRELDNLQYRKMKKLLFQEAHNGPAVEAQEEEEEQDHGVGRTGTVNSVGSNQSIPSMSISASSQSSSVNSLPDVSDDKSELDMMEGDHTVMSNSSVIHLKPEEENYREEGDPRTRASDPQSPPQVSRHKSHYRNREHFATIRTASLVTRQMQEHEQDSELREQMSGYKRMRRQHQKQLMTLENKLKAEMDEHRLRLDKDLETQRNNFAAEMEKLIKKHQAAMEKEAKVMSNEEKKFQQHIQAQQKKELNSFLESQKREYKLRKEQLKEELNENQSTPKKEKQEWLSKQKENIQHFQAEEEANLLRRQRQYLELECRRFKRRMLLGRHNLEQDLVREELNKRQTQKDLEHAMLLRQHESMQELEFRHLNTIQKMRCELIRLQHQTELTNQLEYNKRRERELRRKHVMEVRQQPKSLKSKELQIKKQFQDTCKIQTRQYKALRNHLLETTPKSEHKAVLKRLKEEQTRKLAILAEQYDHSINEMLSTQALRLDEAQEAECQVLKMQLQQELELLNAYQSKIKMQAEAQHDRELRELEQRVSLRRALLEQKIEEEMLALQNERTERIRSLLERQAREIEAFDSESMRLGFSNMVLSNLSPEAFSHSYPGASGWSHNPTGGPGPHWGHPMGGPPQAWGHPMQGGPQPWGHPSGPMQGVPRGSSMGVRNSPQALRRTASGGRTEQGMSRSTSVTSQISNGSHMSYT

Mus musculus [14] = organism: Mus musculus; experiment: Binding affinity to GSK3beta1 in mouse brain homogenate by Western blot analysis; type: tissue-based; how it was run: as §1
[15] = biological target: T1, Dual specificity tyrosine-phosphorylation-regulated kinase 4 (Homo sapiens, UniProt Q9NR20); experiment: Inhibition of human recombinant GST-tagged DYRK4 expressed in Escherichia coli using GRSRSRSRSRSR as substrate and [gamma33P]ATP after 30 mins by scintillation counting
T1 sequence (Q9NR20 whole entry): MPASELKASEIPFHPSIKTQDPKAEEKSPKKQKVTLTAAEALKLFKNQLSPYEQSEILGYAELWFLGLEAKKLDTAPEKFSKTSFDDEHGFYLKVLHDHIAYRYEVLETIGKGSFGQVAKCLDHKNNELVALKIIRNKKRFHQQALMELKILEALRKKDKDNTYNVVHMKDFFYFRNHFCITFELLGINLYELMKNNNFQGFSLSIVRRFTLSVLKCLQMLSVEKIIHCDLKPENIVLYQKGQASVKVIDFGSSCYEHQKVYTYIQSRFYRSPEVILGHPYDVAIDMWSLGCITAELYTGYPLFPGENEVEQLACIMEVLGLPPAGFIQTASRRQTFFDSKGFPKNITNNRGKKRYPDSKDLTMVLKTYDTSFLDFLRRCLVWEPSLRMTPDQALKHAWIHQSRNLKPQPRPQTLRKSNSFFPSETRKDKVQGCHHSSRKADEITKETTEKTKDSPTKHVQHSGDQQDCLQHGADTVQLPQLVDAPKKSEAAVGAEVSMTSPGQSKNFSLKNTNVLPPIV

[16] = biological target: T2, Dual specificity tyrosine-phosphorylation-regulated kinase 2 (Homo sapiens) (UniProt Q92630); experiment: Inhibition of human recombinant GST-tagged DYRK2 expressed in Escherichia coli using KKISGRLSPIMTEQ as substrate at 1 uM after 30 mins
T2 sequence (whole entry): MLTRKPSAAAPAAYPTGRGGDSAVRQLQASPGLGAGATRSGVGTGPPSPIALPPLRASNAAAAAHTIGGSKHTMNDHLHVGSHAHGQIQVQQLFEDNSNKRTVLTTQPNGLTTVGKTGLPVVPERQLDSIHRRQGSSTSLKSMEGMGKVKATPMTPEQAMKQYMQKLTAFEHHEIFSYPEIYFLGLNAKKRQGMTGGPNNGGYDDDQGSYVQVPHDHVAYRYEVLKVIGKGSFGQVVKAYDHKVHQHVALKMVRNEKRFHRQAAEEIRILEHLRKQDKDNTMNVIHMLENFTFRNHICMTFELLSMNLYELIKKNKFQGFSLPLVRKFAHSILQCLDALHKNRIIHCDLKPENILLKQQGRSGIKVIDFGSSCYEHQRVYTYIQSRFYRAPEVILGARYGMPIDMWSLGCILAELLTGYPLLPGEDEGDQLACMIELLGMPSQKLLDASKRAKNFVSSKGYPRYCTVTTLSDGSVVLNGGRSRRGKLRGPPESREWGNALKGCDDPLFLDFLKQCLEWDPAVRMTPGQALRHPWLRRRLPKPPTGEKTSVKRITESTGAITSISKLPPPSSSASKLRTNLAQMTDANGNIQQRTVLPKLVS

[17] = biological target: Glycogen synthase kinase-3 alpha (Homo sapiens, UniProt P49840); experiment: Inhibition of human recombinant GSK3alpha expressed in insect cells using YRRAAVPPSPSLSRHSSPHQ-phosphoS-EDEEE as substrate and [gamma33P]ATP after 30 mins by scintillation counting

## O=C1NC(Nc2ccccc2)=N/C1=C\c1ccc2c(c1)OCO2
[1]
  Activity: Active
[2]
  Activity: Active
[3]
  Activity: Active
CDK9/cyclin T1
  IC50: 18000 nM
[4]
  Activity: Active
[5]
  Kd: 320 nM
[6]
  Activity: Active
Mus musculus [7]
  Activity: Active
[8]
  IC50: 71 nM
[9]
  Kd(free): 21 nM
[10]
  Kd(free): 3274 nM
[11]
  inhibition: Active
[12]
  inhibition: Active
Casein kinase II
  IC50: 320 nM
HT-22
  inhibition: inactive
[13]
  Kd: 1700 nM
Mus musculus [14]
  Activity: Active
[15]
  IC50: 520 nM
[16]
  inhibition: Active
[17]
  IC50: 210 nM
